The source made the active and inactive calls. The calls are words filed in the database; no cut-off is given here.

The test system of series [1] is Sarcoma-180. The experiment in a line: Antitumor activity against mouse Sarcoma 180 cells allografted in CD-1 mouse assessed as mouse survival at 40 mg/kg, ip qd for 6 consecutive days starting 24 hrs post implantation measured after 50 days relative to control. It is filed as functional. The conditions noted are these: Sarcoma-180, ip, route intraperitoneal. The essentials: (§1)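 Female CD-1 mice carrying Sarcoma 180 ascites cells from 7-day donor tumors. Given intraperitoneal doses daily for six consecutive days beginning 24 h after implantation; groups of 10 mice, 5 for some. Read-out is the percentage of mice in each group alive more than 50 days.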

Series [2] deals with Sarcoma-180. In words: Antitumor activity against mouse Sarcoma 180 cells allografted in CD-1 mouse assessed as increase in average survival time at 40 mg/kg, ip qd for 6 consecutive days starting 24 hrs post implantation measured relative to control. The series is classed as functional. The conditions noted are these: route intraperitoneal. The essentials: (§2)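 Sarcoma 180 ascites cells propagated in female CD-1 mice; implanted from donors carrying 7-day tumors. Dosed intraperitoneally once daily for six days starting 24 h post-implant; 10 mice per group, 5 for some groups. %T/C = average survival time (treated/control) × 100; mice surviving more than 50 days counted as 50 days. Body-weight change over the therapy period also recorded.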

Series [3] deals with Mus musculus. The experiment in a line: Toxicity in mouse Sarcoma 180 cells allografted CD-1 mouse assessed as change in body weight at 40 mg/kg, ip qd for 6 consecutive days starting 24 hrs post implantation (reference value: +13.5 %). Also on record: dose 40 mg/kg, route intraperitoneal. The series is classed as organism-based. The note with it: in vivo.
In series [4] the test system is L1210. In words: Antitumor activity against mouse L1210 cells allografted in CDF-1 mouse assessed as increase in average survival time at 60 to 100 mg/kg, ip qd for 6 consecutive days starting 24 hrs post implantation relative to control. The note with it: dose mg/kg 60-100; route intraperitoneal.
Series [5] relates to Sarcoma-180. The experiment in a line: Antitumor activity against mouse Sarcoma 180 cells allografted in CD-1 mouse assessed as mouse survival at 60 mg/kg, ip qd for 6 consecutive days starting 24 hrs post implantation measured after 50 days relative to control. It is filed as functional. The note with it: Sarcoma-180, ip, route intraperitoneal. The essentials:
as §1

Series [6] relates to Sarcoma-180. In words: Antitumor activity against mouse Sarcoma 180 cells allografted in CD-1 mouse assessed as mouse survival at 80 mg/kg, ip qd for 6 consecutive days starting 24 hrs post implantation measured after 50 days relative to control. The series is classed as functional. The conditions noted are these: Sarcoma-180, ip, route intraperitoneal. In short, it runs like this: as §1

Series [7] has as its system Sarcoma-180. The experiment in a line: Antitumor activity against mouse Sarcoma 180 cells allografted in CD-1 mouse assessed as increase in average survival time at 60 mg/kg, ip qd for 6 consecutive days starting 24 hrs post implantation measured relative to control. The series is classed as functional. The conditions noted are these: route intraperitoneal. In short, it runs like this: as §2

Series [8] has as its system Sarcoma-180. The experiment in a line: Antitumor activity against mouse Sarcoma 180 cells allografted in CD-1 mouse assessed as increase in average survival time at 80 mg/kg, ip qd for 6 consecutive days starting 24 hrs post implantation measured relative to control. The series is classed as functional. The conditions noted are these: route intraperitoneal. The essentials:
as §2

For series [9], the system named is Mus musculus. The experiment in a line: Toxicity in mouse Sarcoma 180 cells allografted CD-1 mouse assessed as change in body weight at 60 mg/kg, ip qd for 6 consecutive days starting 24 hrs post implantation (reference value: +13.5 %). It is filed as organism-based. Set-up: dose 60 mg/kg, route intraperitoneal. The note with it: in vivo.
Series [10] relates to Mus musculus. The experiment in a line: Toxicity in mouse Sarcoma 180 cells allografted CD-1 mouse assessed as change in body weight at 80 mg/kg, ip qd for 6 consecutive days starting 24 hrs post implantation (reference value: +13.5 %). The series is classed as organism-based. Set-up: dose 80 mg/kg, route intraperitoneal. The note with it: in vivo.
In series [11] the test system is L1210. In words: Antitumor activity against mouse L1210 cells allografted in […] mouse assessed as increase in average survival time at 60 to 100 mg/kg, ip qd for 6 consecutive days starting 24 hrs post implantation relative to control.
For series [12], the system named is Sarcoma-180. The experiment in a line: Antitumor activity against mouse Sarcoma 180 cells allografted in CD-1 mouse assessed as increase in average survival time at 80 mg/kg, ip qd for 6 consecutive days starting 24 hrs post implantation measured relative to control.

On to `O=S(=O)(N/N=C/c1cccc[n+]1[O-])c1ccccc1`, for which the survival at 40 mg/kg in the series on Sarcoma-180 [1] came to 20%. Moreover, the T/C in the series with Sarcoma-180 [2] is reported as 235%; in the series with L1210 [4], 126%. Also, the Activity in the series on Mus musculus [3] is -2.6%.
In the case of `COc1ccc(S(=O)(=O)N/N=C/c2cccn[n+]2[O-])cc1`, the survival at 40 mg/kg with Sarcoma-180 [1] is 10%. The survival at 60 mg/kg in the series on Sarcoma-180 [5] is 20%. Besides, the survival at 80 mg/kg in the series on Sarcoma-180 [6] is 0%. For the same compound, the T/C in the series with Sarcoma-180 [2] was found to be 231%; in the series with Sarcoma-180 [7], 218%; with Sarcoma-180 [8] it was 193%. Besides, the Activity in the series with Mus musculus [3] is listed as -1.6%; in the series on Mus musculus [9], -3.2%; in the series on Mus musculus [10], -4.3%. In addition, in the series with L1210 [11], the outcome was inactive.
For `Cc1ccc(S(=O)(=O)N/N=C/c2cccc[n+]2[O-])cc1`, in the series on L1210 [4], the T/C is 170%.
As for `O=S(=O)(N/N=C/c1ccnc[n+]1[O-])c1ccccc1`, the survival at 40 mg/kg with Sarcoma-180 [1] amounted to 0%. In the series with Sarcoma-180 [5], the survival at 60 mg/kg worked out at 0%. Also, the survival at 80 mg/kg in the series with Sarcoma-180 [6] is 0%. Also, the T/C in the series on Sarcoma-180 [2] is reported as 89%; with Sarcoma-180 [7], 97%; in the series on Sarcoma-180 [8], 112%. Further, the Activity in the series with Mus musculus [3] came to 16.3%; with Mus musculus [9] it was 11.2%; with Mus musculus [10], 9.6%. The result in the series on L1210 [11] and with Sarcoma-180 [12] was inactive.
With `Cc1ccc(S(=O)(=O)N/N=C/c2ccnc[n+]2[O-])cc1`, the survival at 40 mg/kg with Sarcoma-180 [1] is 0%. Also, the survival at 60 mg/kg with Sarcoma-180 [5] turned out to be 0%. Further, in the series with Sarcoma-180 [6], the survival at 80 mg/kg worked out at 0%. The figures for the T/C in the series on Sarcoma-180 [2], with Sarcoma-180 [7] and in the series on Sarcoma-180 [8] were 115%, 100% and 103%, respectively. In addition, the results for the Activity in the series with Mus musculus [3], in the series on Mus musculus [9] and in the series on Mus musculus [10] were 19.6%, 16.5% and 15.2%, respectively. Besides, the result with L1210 [11] and in the series with Sarcoma-180 [12] was inactive.
`COc1ccc(S(=O)(=O)N/N=C/c2ccnc[n+]2[O-])cc1`: the survival at 40 mg/kg in the series on Sarcoma-180 [1] was 0%. In addition, in the series on Sarcoma-180 [5], the survival at 60 mg/kg turned out to be 0%. For the same compound, the survival at 80 mg/kg in the series on Sarcoma-180 [6] was determined as 0%. In addition, the T/C in the series with Sarcoma-180 [2] amounted to 96%; in the series with Sarcoma-180 [7], 100%; in the series with Sarcoma-180 [8] it was 94%. The Activity is 20.3% in the series on Mus musculus [3], 10.8% with Mus musculus [9] and 13.9% in the series with Mus musculus [10]. Moreover, the result in the series on L1210 [11] and with Sarcoma-180 [12] was inactive.
With `O=S(=O)(N/N=C/c1cccn[n+]1[O-])c1ccccc1`, the survival at 40 mg/kg with Sarcoma-180 [1] is 10%. Moreover, the survival at 60 mg/kg with Sarcoma-180 [5] turned out to be 10%. Moreover, the survival at 80 mg/kg in the series with Sarcoma-180 [6] stood at 40%. Further, the T/C in the series on Sarcoma-180 [2] came out at 194%; in the series with Sarcoma-180 [7] it was 230%; in the series with Sarcoma-180 [8], 274%. For the same compound, the Activity in the series with Mus musculus [3] was -2.9%; in the series with Mus musculus [9] it was -3.8%; with Mus musculus [10] it was -3.5%. Further, the outcome in the series on L1210 [11] was inactive.
As for `Cc1ccc(S(=O)(=O)N/N=C/c2cccn[n+]2[O-])cc1`, the survival at 40 mg/kg in the series on Sarcoma-180 [1] is 10%. Moreover, in the series on Sarcoma-180 [5], the survival at 60 mg/kg stood at 20%. The survival at 80 mg/kg with Sarcoma-180 [6] was determined as 60%. In addition, the T/C in the series with Sarcoma-180 [2] was 164%; in the series on Sarcoma-180 [7] it was 254%; in the series with Sarcoma-180 [8], 315%. Also, the values for the Activity in the series on Mus musculus [3], in the series on Mus musculus [9] and with Mus musculus [10] were -0.2%, -3.2% and -4.9%, respectively. In addition, in the series with L1210 [11], the result was inactive.
As to `COc1ccc(S(=O)(=O)N/N=C/c2cccc[n+]2[O-])cc1`, in the series on L1210 [4], the T/C is 234%.

(Values after ChEMBL document CHEMBL3244267, “Antineoplastic properties of arylsulfonylhdrazones of 3-formylpyridazine 2-oxide and 4-formylpyrimidine 3-oxide” (J Med Chem, 1978).)
